From ChEMBL document CHEMBL4004831, “Naphthalene diimide-polyamine hybrids as antiproliferative agents: Focus on the architecture of the polyamine chains” (Eur J Med Chem, 2017)

Tests used:
[1] = species: Homo sapiens; assay: Stabilization of 5'Dabcyl/3'FAM labeled human telomeric sequence G-quadruplex DNA assessed as increase in melting temperature at 2.5 uM pretreated for 5 mins at 30 degreeC followed by 5 mins incubation at 95 degreeC by fluorescence assay
In short: (§1)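 FRET melting in LiP buffer (10 mM LiOH, 50 mM KCl, pH 7.0 with H3PO4), ex 488 nm, em 520 nm. Samples were held 5 min at 30 °C, heated at 1 °C/min to 95 °C, held 5 min, then re-annealed. Tm came from first derivatives; ΔTm = shift with ligand at 2.5; at least three runs.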

[2] = Stabilization of 5'Dabcyl/3'FAM labeled duplex DNA (unknown origin) assessed as increase in melting temperature at 2.5 uM pretreated for 5 mins at 30 degreeC followed by 5 mins incubation at 95 degreeC by fluorescence assay; in short: as §1
[3] = test system: CCRF-CEM; assay: Growth inhibition of human CCRF-CEM cells incubated for 48 hrs by sulforhodamine B assay; type: functional
[4] = test system: RPMI-8226; assay: Growth inhibition of human RPMI8226 cells incubated for 48 hrs by sulforhodamine B assay; type: functional; details: RPMI-8226, 48 h
[5] = test system: SR; assay: Growth inhibition of human SR cells incubated for 48 hrs by sulforhodamine B assay; type: functional
[6] = test system: A549; assay: Growth inhibition of human A549/ATCC cells incubated for 48 hrs by sulforhodamine B assay; type: functional; details: A549, 48 h
[7] = test system: EKVX; assay: Growth inhibition of human EKVX cells incubated for 48 hrs by sulforhodamine B assay; type: functional
[8] = test system: HOP-62; assay: Growth inhibition of human HOP62 cells incubated for 48 hrs by sulforhodamine B assay; type: functional; details: HOP-62, 48 h
[9] = test system: HOP-92; assay: Growth inhibition of human HOP92 cells incubated for 48 hrs by sulforhodamine B assay; type: functional; details: HOP-92, 48 h
[10] = test system: NCI-H226; assay: Growth inhibition of human NCI-H226 cells incubated for 48 hrs by sulforhodamine B assay; type: functional; details: NCI-H226, 48 h
[11] = test system: NCI-H23; assay: Growth inhibition of human NCI-H23 cells incubated for 48 hrs by sulforhodamine B assay; type: functional; details: NCI-H23, 48 h
[12] = test system: NCI-H322M; assay: Growth inhibition of human NCI-H322M cells incubated for 48 hrs by sulforhodamine B assay; type: functional
[13] = test system: COLO 205; assay: Growth inhibition of human COLO205 cells incubated for 48 hrs by sulforhodamine B assay; type: functional; details: COLO 205, 48 h
[14] = test system: HCC 2998; assay: Growth inhibition of human HCC2998 cells incubated for 48 hrs by sulforhodamine B assay; type: functional; details: HCC 2998, 48 h
[15] = test system: HCT-116; assay: Growth inhibition of human HCT116 cells incubated for 48 hrs by sulforhodamine B assay; type: functional; details: HCT-116, 48 h
[16] = test system: HCT-15; assay: Growth inhibition of human HCT15 cells incubated for 48 hrs by sulforhodamine B assay; type: functional; details: HCT-15, 48 h
[17] = test system: HT-29; assay: Growth inhibition of human HT-29 cells incubated for 48 hrs by sulforhodamine B assay; type: functional; details: HT-29, 48 h
[18] = test system: SW-620; assay: Growth inhibition of human SW620 cells incubated for 48 hrs by sulforhodamine B assay; type: functional; details: SW-620, 48 h
[19] = test system: SF-268; assay: Growth inhibition of human SF268 cells incubated for 48 hrs by sulforhodamine B assay; type: functional; details: SF-268, 48 h
[20] = test system: SF-295; assay: Growth inhibition of human SF295 cells incubated for 48 hrs by sulforhodamine B assay; type: functional; details: SF-295, 48 h
[21] = test system: SNB-19; assay: Growth inhibition of human SNB19 cells incubated for 48 hrs by sulforhodamine B assay; type: functional; details: SNB-19, 48 h
[22] = test system: SNB-75; assay: Growth inhibition of human SNB75 cells incubated for 48 hrs by sulforhodamine B assay; type: functional; details: SNB-75, 48 h
[23] = test system: LOX IMVI; assay: Growth inhibition of human LOXIMVI cells incubated for 48 hrs by sulforhodamine B assay; type: functional
[24] = test system: M14; assay: Growth inhibition of human M14 cells incubated for 48 hrs by sulforhodamine B assay; type: functional; details: M14, 48 h
[25] = test system: MDA-MB-435; assay: Growth inhibition of human MDA-MB-435 cells incubated for 48 hrs by sulforhodamine B assay; type: functional; details: MDA-MB-435, 48 h
[26] = test system: SK-MEL-2; assay: Growth inhibition of human SK-MEL-2 cells incubated for 48 hrs by sulforhodamine B assay; type: functional; details: SK-MEL-2, 48 h
[27] = test system: SK-MEL-28; assay: Growth inhibition of human SK-MEL-28 cells incubated for 48 hrs by sulforhodamine B assay; type: functional; details: SK-MEL-28, 48 h
[28] = test system: SK-MEL-5; assay: Growth inhibition of human SK-MEL-5 cells incubated for 48 hrs by sulforhodamine B assay; type: functional; details: SK-MEL-5, 48 h
[29] = test system: UACC-257; assay: Growth inhibition of human UACC257 cells incubated for 48 hrs by sulforhodamine B assay; type: functional; details: UACC-257, 48 h
[30] = test system: UACC-62; assay: Growth inhibition of human UACC62 cells incubated for 48 hrs by sulforhodamine B assay; type: functional; details: UACC-62, 48 h
[31] = test system: OVCAR-3; assay: Growth inhibition of human OVCAR3 cells incubated for 48 hrs by sulforhodamine B assay; type: functional; details: OVCAR-3, 48 h
[32] = test system: OVCAR-4; assay: Growth inhibition of human OVCAR4 cells incubated for 48 hrs by sulforhodamine B assay; type: functional; details: OVCAR-4, 48 h
[33] = test system: OVCAR-5; assay: Growth inhibition of human OVCAR5 cells incubated for 48 hrs by sulforhodamine B assay; type: functional; details: OVCAR-5, 48 h
[34] = test system: OVCAR-8; assay: Growth inhibition of human OVCAR8 cells incubated for 48 hrs by sulforhodamine B assay; type: functional; details: OVCAR-8, 48 h
[35] = test system: 786-0; assay: Growth inhibition of human 786-0 cells incubated for 48 hrs by sulforhodamine B assay; type: functional; details: 786-0, 48 h
[36] = test system: ACHN; assay: Growth inhibition of human ACHN cells incubated for 48 hrs by sulforhodamine B assay; type: functional
[37] = test system: RXF 393; assay: Growth inhibition of human RXF393 cells incubated for 48 hrs by sulforhodamine B assay; type: functional; details: RXF 393, 48 h
[38] = test system: SN12C; assay: Growth inhibition of human SN12C cells incubated for 48 hrs by sulforhodamine B assay; type: functional
[39] = test system: TK-10; assay: Growth inhibition of human TK10 cells incubated for 48 hrs by sulforhodamine B assay; type: functional; details: TK-10, 48 h
[40] = test system: UO-31; assay: Growth inhibition of human UO31 cells incubated for 48 hrs by sulforhodamine B assay; type: functional; details: UO-31, 48 h
[41] = test system: DU-145; assay: Growth inhibition of human DU145 cells incubated for 48 hrs by sulforhodamine B assay; type: functional; details: DU-145, 48 h
[42] = test system: MDA-MB-231; assay: Growth inhibition of human MDA-MB-231 cells incubated for 48 hrs by sulforhodamine B assay; type: functional; details: MDA-MB-231, 48 h
[43] = test system: BT-549; assay: Growth inhibition of human BT549 cells incubated for 48 hrs by sulforhodamine B assay; type: functional; details: BT-549, 48 h
[44] = test system: T47D; assay: Growth inhibition of human T47D cells incubated for 48 hrs by sulforhodamine B assay; type: functional

`COc1ccccc1CNCCCN1C(=O)c2ccc3c4c(ccc(c24)C1=O)C(=O)N(CCCOCCCCOCCCN)C3=O` showed a ΔTm [1] of 12.9 °C, a ΔTm [2] of 1.5 °C and a GI50 [3] of 550 nM. The GI50 [4] was 1720 nM, the GI50 [5] was 346 nM and the GI50 [6] was 1220 nM. For the same compound, the GI50 [7] was 1180 nM, the GI50 [8] was 2660 nM and the GI50 [9] was 2080 nM. The GI50 [10] was 1560 nM, the GI50 [11] was 605 nM and the GI50 [12] was 1900 nM. For the same compound, the GI50 [13] was 233 nM, the GI50 [14] was 635 nM and the GI50 [15] was 344 nM. The GI50 [16] was 550 nM, the GI50 [17] was 402 nM and the GI50 [18] was 357 nM. The GI50 [19] was 1430 nM, the GI50 [20] was 1420 nM and the GI50 [21] was 1530 nM. For the same compound, the GI50 [22] was 1790 nM, the GI50 [23] was 760 nM and the GI50 [24] was 1090 nM. The GI50 [25] was 200 nM, the GI50 [26] was 1830 nM and the GI50 [27] was 1590 nM. The GI50 [28] was 288 nM, the GI50 [29] was 283 nM and the GI50 [30] was 742 nM. It also gave a GI50 [31] of 593 nM, a GI50 [32] of 197 nM and a GI50 [33] of 1890 nM. For the same compound, the GI50 [34] was 491 nM, the GI50 [35] was 1530 nM and the GI50 [36] was 1110 nM. The GI50 [37] was 771 nM, the GI50 [38] was 918 nM and the GI50 [39] was 1970 nM. It also gave a GI50 [40] of 1550 nM, a GI50 [41] of 1780 nM and a GI50 [42] of 1220 nM. For the same compound, the GI50 [43] was 1950 nM and the GI50 [44] was 976 nM.
In the case of `COc1ccccc1CNCCCN1C(=O)c2ccc3c4c(ccc(c24)C1=O)C(=O)N(CCCNCCCN)C3=O`, the ΔTm [1] is reported as 13.3 °C, the ΔTm [2] is reported as 7 °C and the GI50 [3] is reported as 193 nM. It also gave a GI50 [4] of 612 nM, a GI50 [5] of 28 nM and a GI50 [6] of 148 nM. It also gave a GI50 [7] of 1020 nM, a GI50 [8] of 466 nM and a GI50 [9] of 1120 nM. For the same compound, the GI50 [10] was 746 nM, the GI50 [11] was 318 nM and the GI50 [12] was 1070 nM. It also gave a GI50 [13] of 457 nM, a GI50 [14] of 352 nM and a GI50 [15] of 135 nM. The GI50 [16] was 887 nM, the GI50 [17] was 160 nM and the GI50 [18] was 109 nM. The GI50 [19] was 410 nM, the GI50 [20] was 456 nM and the GI50 [21] was 702 nM. The GI50 [22] was 1300 nM, the GI50 [23] was 302 nM and the GI50 [24] was 992 nM. The GI50 [25] was 570 nM, the GI50 [26] was 907 nM and the GI50 [27] was 753 nM. For the same compound, the GI50 [28] was 484 nM, the GI50 [29] was 625 nM and the GI50 [30] was 655 nM. It also gave a GI50 [31] of 332 nM, a GI50 [32] of 873 nM and a GI50 [33] of 1410 nM. For the same compound, the GI50 [34] was 73 nM, the GI50 [35] was 715 nM and the GI50 [36] was 529 nM. For the same compound, the GI50 [37] was 246 nM, the GI50 [38] was 538 nM and the GI50 [39] was 1610 nM. It also gave a GI50 [40] of 745 nM, a GI50 [41] of 638 nM and a GI50 [42] of 1420 nM. It also gave a GI50 [43] of 1440 nM and a GI50 [44] of 793 nM.
In the case of `COc1ccccc1CNCCCN1C(=O)c2ccc3c4c(ccc(c24)C1=O)C(=O)N(CCCNCCCCNCCCN)C3=O`, the ΔTm [1] is reported as 21.4 °C, the ΔTm [2] is reported as 6.7 °C and the GI50 [3] is reported as 425 nM. The GI50 [4] was 626 nM, the GI50 [5] was 325 nM and the GI50 [6] was 581 nM. It also gave a GI50 [7] of 1400 nM, a GI50 [8] of 664 nM and a GI50 [9] of 687 nM. It also gave a GI50 [10] of 928 nM, a GI50 [11] of 356 nM and a GI50 [12] of 1210 nM. It also gave a GI50 [13] of 168 nM, a GI50 [14] of 296 nM and a GI50 [15] of 315 nM. It also gave a GI50 [16] of 1740 nM, a GI50 [17] of 309 nM and a GI50 [18] of 262 nM. It also gave a GI50 [19] of 338 nM, a GI50 [20] of 1080 nM and a GI50 [21] of 579 nM. For the same compound, the GI50 [22] was 752 nM, the GI50 [23] was 300 nM and the GI50 [24] was 645 nM. For the same compound, the GI50 [25] was 213 nM, the GI50 [26] was 229 nM and the GI50 [27] was 390 nM. It also gave a GI50 [28] of 156 nM, a GI50 [29] of 176 nM and a GI50 [30] of 364 nM. For the same compound, the GI50 [31] was 262 nM, the GI50 [32] was 160 nM and the GI50 [33] was 2030 nM. It also gave a GI50 [34] of 288 nM, a GI50 [35] of 1170 nM and a GI50 [36] of 747 nM. For the same compound, the GI50 [37] was 324 nM, the GI50 [38] was 319 nM and the GI50 [39] was 422 nM. The GI50 [40] was 2680 nM, the GI50 [41] was 693 nM and the GI50 [42] was 435 nM. For the same compound, the GI50 [43] was 1710 nM and the GI50 [44] was 214 nM.
